Data published in ChEMBL document CHEMBL4130464, “Cytotoxic Prenylated Stilbenes Isolated from Macaranga tanarius” (J Nat Prod, 2017).
Non-standard residues stand in square brackets, D forms with d. Residues, ends and D or L forms follow the SMILES beside them. *: point of attachment. Dolaproine = CO[C@@H]([C@@H]1CCCN1)[C@@H](C)C(=O)O; Dil = CC[C@H](C)[C@H](NC)[C@@H](CC(=O)O)OC; X1 = C[C@@H](N*)[C@@H](O)c1ccccc1; NMeV = CN[C@H](C(=O)O)C(C)C

How the values were obtained:
[1] = system: U-87 MG; test: Antiproliferative activity against human U87 cells after 72 hrs by MTS assay; type: functional, cell-based, U-87MG ATCC
Outline: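 U87 human glioblastoma cells (ATCC) kept in DMEM with 10% FCS and 1% glutamine at 37 °C, 5% CO2. Seeded at 2.5 × 10^3 cells/well, exposed after 24 h to compounds at 1 and 10 μM final for 72 h. […] added 2 h before reading absorbance at 490 nm. Percent cytotoxicity index (treated/control OD490 × 100) from three experiments.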

[2] = system: A549; test: Antiproliferative activity against human A549 cells after 72 hrs by MTS assay; type: functional, cell-based; conditions: A549, 72 h
Outline: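 A549 human lung cancer cells (ATCC) grown in RPMI 1640 with 10% FCS and 1% glutamine at 37 °C, 5% CO2. Cells seeded at 2.5 × 10^3 per well and cultured 24 h, then treated at 1 and 10 μM final for 72 h. […] added for 2 h, absorbance read at 490 nm. Cytotoxicity index (OD490treated/OD490control × 100) taken from three experiments.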

Structure (SMILES)	EC50 [1] [nM]	EC50 [2] [nM]
C/C(=C\Cc1cc(/C=C/c2cc(O)c3c(c2)OC(C)(C)[C@@H](O)C3)cc(O)c1O)CCC(O)C(C)(C)O (stereo partly drawn)	500	> 10000
CC(C)=CCC/C(C)=C/Cc1cc(/C=C/c2cc(O)cc(Oc3ccc4c(c3)O[C@H](c3ccc(C/C=C(\C)CCC=C(C)C)c(O)c3O)[C@@H]4O)c2)cc(O)c1O	> 10000	> 10000
COc1cc(/C=C/c2cc(O)c(CC=C(C)C)c(O)c2)cc(C/C=C(\C)CCC=C(C)C)c1O	7000	> 10000
CC(C)=CCC[C@]1(C)Oc2c(O)cc(/C=C/c3cc(O)c4c(c3)OC(C)(C)C(O)C4)cc2C[C@@H]1O (stereo partly drawn)	450	240
CC(C)=CCC/C(C)=C/CC/C(C)=C/Cc1c(O)cc(/C=C/c2ccc(O)c(O)c2)cc1O	25	> 10000
CC(C)=CCc1c(O)cc(/C=C/c2cc(O)c(O)c(C/C=C(\C)CCC(O)C(C)(C)O)c2)cc1O (stereo not drawn)	100	> 10000
CC(C)=CCc1c(O)cc(/C=C/c2cc(O)c3c(c2)C[C@@H]2C(C)(C)[C@H](O)C[C@H](O)[C@@]2(C)O3)cc1O	50	> 10000
CC(C)=CCC/C(C)=C/Cc1cc(/C=C/c2cc(O)c3c(c2)OC(C)(C)[C@@H](O)C3)cc(O)c1O	250	730
CC[C@H](C)[C@@H]([C@@H](CC(=O)N1CCC[C@H]1[C@H](OC)[C@@H](C)C(=O)N[C@H](C)[C@@H](O)c1ccccc1)OC)N(C)C(=O)[C@@H](NC(=O)[C@@H](NC)C(C)C)C(C)C (H-[NMeV]V[Dil][Dolaproine]-X1)	0.2	0.5
CC(C)=CCC/C(C)=C/Cc1cc(/C=C/c2cc(O)c(CC=C(C)C)c(O)c2)cc(O)c1O [MAPPAIN]	5400	7000
COc1cc(/C=C/c2cc(O)c(CC=C(C)C)c(O)c2)cc2c1O[C@]1(C)C[C@@H](O)[C@@H](O)C(C)(C)[C@H]1C2 [SCHWEINFURTHIN E]	200	260
COc1cc(/C=C/c2cc(O)c(CC=C(C)C)c(O)c2)cc2c1O[C@]1(C)CC[C@@H](O)C(C)(C)[C@H]1C2 [SCHWEINFURTHIN F]	240	1500
CC(C)=CCc1c(O)cc(/C=C/c2cc(O)c3c(c2)C[C@@H]2C(C)(C)[C@H](O)CC[C@@]2(C)O3)cc1O [SCHWEINFURTHIN G]	45	800
CC(C)=CCc1c(O)cc(/C=C/c2cc(O)c3c(c2)C[C@@H]2C(C)(C)[C@H](O)[C@H](O)C[C@@]2(C)O3)cc1O [VEDELIANIN]	30	190
